In ChEMBL document CHEMBL1142562, “Four new neuroprotective dihydropyranocoumarins from Angelica gigas” (2005):

Columns and labels:
Type in all cases: functional
Details in all cases: read-out: Activity
[1] = Neuroprotective effect against glutamate-stimulated rat cortical cells assessed as cell viability at 1 uM after 1 hr by LDH assay relative to control
How it was run: (§1)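 Mixed neuron–glia cortical cultures from Sprague-Dawley fetal rats (17-19 days old), matured ≥2 weeks and used at 17 days in vitro. Cultures were washed with DMEM and pretreated 1 h with compound in DMSO (0.1% final), then given 100 µM glutamate for 24 h. Viability was read as LDH efflux and expressed as % protection relative to control and glutamate-only cultures. Mean ± STD of three experiments, 5-6 cultures each.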

[2] = Neuroprotective effect against glutamate-stimulated rat cortical cells assessed as cell viability at 10 uM after 1 hr by LDH assay relative to control; how it was run: as §1
[3] = Neuroprotective effect against glutamate-stimulated rat cortical cells assessed as cell viability at 0.1 uM after 1 hr by LDH assay relative to control; how it was run: as §1

SMILES	viability at 1 µM [1]	viability at 10 µM [2]	viability at 0.1 µM [3]
NC(CCCP(=O)(O)O)C(=O)O (racemic)	25%	39%	10%
CC(C)=CC(=O)O[C@H]1Cc2cc3ccc(=O)oc3cc2OC1(C)C [DECURSIN]	50%	65.1%	39%
C/C(=C\CO)C(=O)O[C@H]1Cc2cc3ccc(=O)oc3cc2OC1(C)C	19.9%	1.2%	33.2%
C/C(=C\C(=O)O[C@H]1Cc2cc3ccc(=O)oc3cc2OC1(C)C)CO	34.1%	35.1%	38.4%
C[C@@H]1O[C@]1(C)C(=O)O[C@H]1Cc2cc3ccc(=O)oc3cc2OC1(C)C	52.5%	49%	70%
C[C@]12N[C@H](Cc3ccccc31)c1ccccc12 [DIZOCILPINE]	65%	70%	54%
N#Cc1cc2c(cc1[N+](=O)[O-])=NC(=O)C(=O)N=2	40.5%	50.5%	29%
C[C@H]1O[C@@]1(C)C(=O)O[C@H]1Cc2cc3ccc(=O)oc3cc2OC1(C)C	61.1%	56.7%	47.5%
CC1(C)Oc2cc3oc(=O)ccc3cc2C[C@@H]1O [DECURSINOL]	69.6%	40.7%	33.4%
